Results on two molecules are retold here after ChEMBL document CHEMBL2331349, “Discovery of olmesartan hexetil: a new potential prodrug of olmesartan” (Bioorg Med Chem Lett, 2013).

Series [1] deals with Rattus norvegicus. Nature of the series: AUClast in Sprague-Dawley rat assessed as olmesartan at 20 mg/kg, po. Format: ADME, organism-based, Plasma. Also on record: time 0 - last, dose 20 mg/kg, route oral. Particulars: in vivo. An outline of the steps:
(§1)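 Male Sprague-Dawley rats (n = 4) dosed orally by feeding tube, 20 mg/kg as olmesartan. Carotid artery blood drawn at 0, 0.5, 1, 2, 3, 4, 6, 8, 10 h; plasma stored until analysis. Olmesartan measured by modified LC–MS/MS. Non-compartmental analysis; AUClast by trapezoidal rule; Tmax given as median (range), others mean ± SD.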

The nature of series [2]: Half life in simulated gastric juice at 1 uM. Format: physicochemical. The method, boiled down: (§2)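 Substrate added from acetonitrile stock to rat plasma or simulated gastric juice, 1 µM final, 37 °C. Samples at 0, 15, 30, 60, 120 min quenched with twofold cold acetonitrile containing internal standard, centrifuged, supernatant analysed by LC–MS/MS. Half-life reported as mean of duplicate experiments.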

Series [3] relates to Rattus norvegicus. The experiment in a line: Tmax in Sprague-Dawley rat assessed as olmesartan at 20 mg/kg, po. Format: ADME, organism-based. Also on record: dose 20 mg/kg, route oral. Conditions: in vivo. The method, boiled down:
as §1

In series [4] the test system is Rattus norvegicus. Nature of the series: Cmax in Sprague-Dawley rat assessed as olmesartan at 20 mg/kg, po. Format: ADME, organism-based. Also noted: dose 20 mg/kg, route oral. Conditions: in vivo. The method, boiled down:
as §1

Series [5] can be described thus: Half life in rat plasma at 1 uM. Format: ADME, cell-free. The method, boiled down:
as §2

Series [6] can be described thus: Half life in rat liver microsomes at 1 uM. Format: ADME, Microsome. The method, boiled down: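 Incubation with rat liver microsomes, 0.5 mg/mL total protein, 1.2 mM NADPH, 100 mM phosphate buffer pH 7.4. Substrate added from acetonitrile stock to 1 µM final, 37 °C. Samples at 0, 15, 30, 60, 120 min quenched with twofold cold acetonitrile containing internal standard, centrifuged, supernatant by LC–MS/MS. Mean of duplicate experiments.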

The term half-life denotes the time in which the quantity being followed falls by half. A low value points to fast loss. In general, Tmax refers to the time at which the peak concentration occurs. By Cmax is commonly meant the highest concentration seen after dosing.

`CCCc1nc(C(C)(C)O)c(C(=O)OC(C)OC(=O)OC2CCCCC2)n1Cc1ccc(-c2ccccc2-c2nnn[nH]2)cc1` (stereo not given) [OLMESARTAN HEXETIL]: the AUClast in the series with Rattus norvegicus [1] came to 3013.8 ng·h/mL. The half-life at 1 µM in series [2] is 390 min; in series [5] it was 1.54 min; in series [6], 2.77 min. In the series on Rattus norvegicus [3], the Tmax is 54 min. Further, the Cmax in the series with Rattus norvegicus [4] stood at 1374.7 ng/mL.

Regarding `CCCc1nc(C(C)(C)O)c(C(=O)OCc2oc(=O)oc2C)n1Cc1ccc(-c2ccccc2-c2nnn[nH]2)cc1` [OLMESARTAN MEDOXOMIL], the AUClast in the series with Rattus norvegicus [1] was found to be 501.9 ng·h/mL. Also, the half-life at 1 µM in series [2] was over 1000 min. In the series with Rattus norvegicus [3], the Tmax is 60 min. Also, the Cmax in the series with Rattus norvegicus [4] turned out to be 153.6 ng/mL.
